Source: paper PMC2836884 (Journal of Acquired Immune Deficiency Syndromes (1999), 2009)
Like-named read-outs stand apart in the source and are kept apart here.

What was measured:
[1] = adults, cited from earlier work
[2] = adults n = 12 (24–48 yrs), cited from earlier work
[3] = in vivo, cited from earlier work
[4] = children n = 22 (3 mo to 13 yrs), cited from earlier work
[5] = tested on: HIV; conditions: 8 mg/kg twice daily with AZT or 3TC; previously untreated children; cited from earlier work
[6] = children receiving 8 mg/kg, primarily prepubescent; Jullien et al; cited from earlier work
[7] = tested on: cytochrome P450 system; conditions: cited from earlier work
[8] = type: in vivo, human
In short: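 HIV-1–infected patients aged 9–18 y, Tanner-stratified; one oral-solution dose of 8 mg/kg (max 600 mg) with water, fasted from 1 h before to 2 h after. Heparinised plasma sampled at 0–8 h (10 points) and assayed by reversed-phase HPLC-UV. Per-subject 1-compartment zero-order-absorption fit by weighted least squares gave kel and CL/F; Tmax by inspection; AUC 0–8 h.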

[9] = adults receiving 600 mg (approximately 8 mg/kg); Weller et al; cited from earlier work
[10] = in vivo, po; cited from earlier work

Question: What does the source list for Nc1nc(NC2CC2)c2ncn([C@H]3C=C[C@@H](CO)C3)c2n1 [ABC, Abacavir]?
Answer: AUC ([1]; recommended dose 300 mg twice daily): 5000 to 6000 ng·h/mL; AUC ([1]; single-dose studies, 600 mg): 11000 to 16000 ng·h/mL; AUC ([2]; single dose 4 mg/kg): 6000 ng·h/mL; CL/F ([2]; single dose 4 mg/kg): 13.4 mL/min per kg; Cmax ([2]; single dose 4 mg/kg): 2900 ng/mL; t½ ([2]; single dose 4 mg/kg): 1.2 h; CL/F ([2]; single dose 8 mg/kg (600 mg)): 10.2 mL/min per kg; AUC ([2]; single dose 8 mg/kg): 15700 ng·h/mL; Cmax ([2]; single dose 8 mg/kg): 4700 ng/mL; t½ ([2]; single dose 8 mg/kg): 1.7 h; oral clearance, adjusted for body size, higher for children than adults ([3]; po): approximately 2 times; systemic exposure (AUC) in children lower than adult values [3]: approximately 50%; AUC ([4]; single dose 4 mg/kg): 2800 ng·h/mL; CL/F ([4]; single dose 4 mg/kg): 27.4 mL/min per kg; Cmax ([4]; single dose 4 mg/kg): 1700 ng/mL; t½ ([4]; single dose 4 mg/kg): 0.9 h; AUC ([4]; single dose 8 mg/kg): 8100 ng·h/mL; CL/F ([4]; single dose 8 mg/kg): 18.9 mL/min per kg; Cmax ([4]; single dose 8 mg/kg): 3900 ng/mL; t½ ([4]; single dose 8 mg/kg): 1.1 h; reduction in viral load versus AZT/3TC combination [5]: larger reduction in viral load; mean CL/F [6]: 15.8 mL/min per kg; substrate or inhibitor of the cytochrome P450 system [7]: not a substrate or inhibitor of the cytochrome P450 system; Intersubject variation of CL/F referenced to body weight ([8]; all subjects): more than 8 fold; share of the total AUC in the period after 8 hours ([8]; all subjects, estimated): < 3%; Tmax ([8]; both, human, plasma, po, 8 mg/kg): 1 h; mean CL/F [9]: 11.5 mL/min per kg; amount eliminated unchanged in the urine [10]: < 5%
